In ChEMBL document CHEMBL1139864, “Chemical insights in the concept of hybrid drugs: the antitumor effect of nitric oxide-donating aspirin involves a quinone methide but not nitric oxide nor aspirin” (J Med Chem, 2007) one finds EC50 and Activity data, which are given here for eight molecules.

The source made the active and inactive calls. The rule behind the calls is not given here.

What all share (assay type): functional, cell-based
Test [1] relates to HT-29. In words: Apoptosis induction in human HT29 cells after 24 hrs. The note with it: HT-29, 24 h. The essentials: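 HT29 cells seeded at 25 000/well and attached 24 h, then exposed for 24 h at 37 C to compound (0-1000 M, added from DMSO; final DMSO 0.5%, 1.0% at 600 µM). Cells harvested, stained with PI, and 10 000 events counted by flow cytometry. PI-negative cells scored as living and EC50 fitted from the curves. Mean of 3-4 independent experiments.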

In test [2] the test system is HT-29. In words: Effect on cell death in HT29 cells pretreated with GSH synthesis inhibitor BSO. The note with it: Homo sapiens. The essentials: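 HT29 cells seeded 25 000/well, attached 24 h; 200 µM BSO for 4 h at 37 C, washed, then medium with or without EtGSH (10 mM) 3 h, washed. Then compound in DMSO (final 0.5%) for 24 h at 37 C; cells harvested, stained with PI, 10 000 events by flow cytometry; PI-negative cells counted as living. Mean of four independent experiments, standard deviations.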

Test [3] has as its system HT-29. In words: Induction of DNA fragmentation in human HT29 cells after 48 hrs by Nicoletti assay. The essentials: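 HT29 cells seeded 25 000/well, attached 24 h, then treated with compound for 48 h. Trypsinized, resuspended in Nicoletti buffer (0.1% Tx-100, 0.1% Na citrate, 50 g/mL PI), held overnight at 4 C. DNA content of nuclei measured by FACS to assess fragmentation.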

The test system of a further test is SW480. In words: Inhibition of serum-induced expression of cyclin D in human SW480 cells after 5 hrs. The essentials:
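SW480 cells starved of serum overnight, then stimulated with serum for 5 h with or without a range of compound concentrations. Cyclin D1 level read by Western blot.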

Test [4] has as its system HT-29. In words: Induction of PARP cleavage in human HT29 cells after 8 hrs. The essentials:
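HT29 cells incubated 8 h with a range of compound concentrations. The 116 kDa PARP cleavage was detected by Western blot.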

With `CC(=O)Oc1ccccc1C(=O)Oc1ccc(CO[N+](=O)[O-])cc1`, in the test with HT-29 [1], the EC50 amounted to 107 µM. In addition, the result with HT-29 [2], in the test with HT-29 [3], in the test on SW480 and with HT-29 [4] was Active.

Consider `CC(=O)N[C@@H](C(=O)O)C(C)(C)SN=O`, for which the EC50 with HT-29 [1] is more than 1000 µM.

Regarding `CC(=O)Oc1ccccc1C(=O)Oc1cccc(CO)c1`, the EC50 in the test with HT-29 [1] is more than 1000 µM.

As for `CC(=O)Oc1ccccc1C(=O)Oc1cccc(CO[N+](=O)[O-])c1` [NCX-4016], the response in the test with HT-29 [1] was half-maximal at 1000 µM (EC50). In addition, in the test on SW480, the outcome was inactive.

Turning to `CC(=O)Oc1ccc(CO[N+](=O)[O-])cc1`, in the test on HT-29 [1], the response was half-maximal at 9.3 µM (EC50). Also, the result with SW480 and with HT-29 [4] was Active.

The molecule `CC(=O)Oc1ccccc1C(=O)O` [ASPIRIN] had an EC50 in the test with HT-29 [1] of more than 1000 µM.

Consider `CC(=O)Oc1ccc(CCl)cc1`, for which, in the test with HT-29 [1], a half-maximal effect (EC50) was put at 8.7 µM. Besides, the outcome with HT-29 [2], in the test with HT-29 [3], with SW480 and in the test with HT-29 [4] was Active.

The molecule `CC(=O)Oc1ccccc1C(=O)Oc1ccc(CCl)cc1` yielded an EC50 in the test on HT-29 [1] of 40.1 µM. Moreover, the outcome with SW480 and in the test on HT-29 [4] was Active.
